The record followed here is ChEMBL document CHEMBL1137845, “Discovery of N-propylurea 3-benzylpiperidines as selective CC chemokine receptor-3 (CCR3) antagonists” (Bioorg Med Chem Lett, 2004).

Each structure is given as a SMILES string.

For assay [1], the target named is T1, C-C chemokine receptor type 3 (Homo sapiens) (UniProt P51677).
T1 sequence (whole entry): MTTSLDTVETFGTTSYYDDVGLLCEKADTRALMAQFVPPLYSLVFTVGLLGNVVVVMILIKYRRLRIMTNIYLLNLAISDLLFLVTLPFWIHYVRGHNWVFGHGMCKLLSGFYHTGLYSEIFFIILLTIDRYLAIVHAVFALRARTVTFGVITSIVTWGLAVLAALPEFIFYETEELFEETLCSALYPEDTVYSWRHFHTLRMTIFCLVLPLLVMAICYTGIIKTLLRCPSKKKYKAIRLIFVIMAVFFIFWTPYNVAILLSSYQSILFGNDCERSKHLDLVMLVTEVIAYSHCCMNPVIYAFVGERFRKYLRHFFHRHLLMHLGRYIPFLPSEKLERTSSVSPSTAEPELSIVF
Nature of the assay: Inhibitory concentration of compound against C-C chemokine receptor type 3 was determined using human [125I]eotaxin. The conditions noted are these: concentration not given here. In a few lines:
(§1)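 Displacement of 150 pM 125I-labeled human eotaxin from CHO cells (5×10^5 per well), compound 0.0001–1 μM, in RPMI 1640 with 0.5% BSA, 10 mM HEPES, 5 mM MgCl2; filter plates pretreated with 5 μg/mL protamine in PBS pH 7.2. 30 min at room temperature, vacuum filtration, three washes with binding buffer plus 0.5 M NaCl, bound label by liquid scintillation counting.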

Assay [2] addresses T2, C-C chemokine receptor type 3 (Homo sapiens, UniProt P51677).
T2 sequence (P51677 whole entry): T1 sequence (whole entry)
Nature of the assay: Inhibitory concentration against C-C chemokine receptor type 3 using human [125I]eotaxin. In a few lines:
as §1

Assay [3] concerns the target 5-hydroxytryptamine receptor 2A (Homo sapiens, UniProt P28223). The assay can be described thus: Inhibition of binding to serotonin 5-hydroxytryptamine 2A receptor.
Assay [4] can be described thus: Effective concentration determined in calcium mobilization assay. The format is functional. In a few lines:
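Calcium flux in 2×10^5 eosinophils preloaded with Fluo-3AM, stimulated with 10 nM eotaxin, compound 0.0001–1 μM, in RPMI 1640 with 0.1% BSA, 20 mM HEPES and 2.5 mM probenecid; fluorescence read on a fluorescent imaging plate reader.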
In general terms: A change in cytosolic calcium serves as a functional read-out for many receptors and channels.

A short description of assay [5]: Effect on chemotaxis of eosinophils was determined. It counts as functional.
The target in assay [6] is CC chemokine receptor 3 (Homo sapiens). The assay can be described thus: Binding affinity against CC chemokine receptor 3 was determined using human [125I]-eotaxin.

Chain of 5-hydroxytryptamine receptor 2A (P28223 whole entry): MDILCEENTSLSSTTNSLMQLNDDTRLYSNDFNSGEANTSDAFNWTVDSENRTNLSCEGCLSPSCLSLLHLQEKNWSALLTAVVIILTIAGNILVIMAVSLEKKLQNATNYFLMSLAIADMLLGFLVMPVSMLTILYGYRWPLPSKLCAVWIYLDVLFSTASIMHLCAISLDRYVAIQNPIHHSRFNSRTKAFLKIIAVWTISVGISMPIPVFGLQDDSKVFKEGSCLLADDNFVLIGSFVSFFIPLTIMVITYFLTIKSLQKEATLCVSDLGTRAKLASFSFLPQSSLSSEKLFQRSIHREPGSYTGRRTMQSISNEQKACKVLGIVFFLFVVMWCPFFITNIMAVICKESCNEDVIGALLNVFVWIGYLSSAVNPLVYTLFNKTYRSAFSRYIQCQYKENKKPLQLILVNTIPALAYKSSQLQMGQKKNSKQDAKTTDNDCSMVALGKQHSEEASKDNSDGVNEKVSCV

Turning to `CC(=O)c1cccc(NC(=O)NCCCN2CCN(C(C)=O)C(Cc3ccc(F)cc3)C2)c1` (stereo unspecified), in assay [1], the inhibition was 0%.

As to `COc1cccc(CC2CCCN(CCCNC(=O)Nc3cccc(C#N)c3)C2)c1` (stereo unspecified), the inhibition in assay [1] came to 31%.

As to `N#Cc1cccc(NC(=O)NCCCN2CCC(Cc3ccc(F)cc3)C2)c1` (stereo unspecified), 31 nM corresponded to half-maximal inhibition in assay [2] (IC50). Further, in assay [3], the Ki is 178 nM.

For the compound `CC(=O)c1cccc(NC(=O)NCCCN2CCC[C@@H](Cc3ccc(F)cc3)C2)c1`, inhibition in assay [2] was half-maximal at 2.5 nM (IC50). This compound also yielded an inhibition constant Ki in assay [3] of 1350 nM. Also, the EC50 amounted to 2.4 nM in assay [4] and 25 nM in assay [5].

In turn, `CC(=O)c1cccc(NC(=O)NCCCN2CC3CCC2[C@H](Cc2ccc(F)cc2)C3)c1` (stereo partly specified) displayed an IC50 in assay [2] of 802 nM. This counts as sub-micromolar.

With `COc1cccc(NC(=O)NCCCN2CCOC(Cc3ccccc3)C2)c1` (stereo unspecified), in assay [1], the inhibition was 14%.

In the case of `Cn1nnnc1-c1cc(NC(=O)NCCCN2CCC[C@@H](Cc3ccc(F)cc3)C2)cc(C(F)(F)F)c1`, the IC50 in assay [2] was 1.2 nM. In other words, the single-digit nanomolar range.

With `CC(=O)c1cccc(NC(=O)NCCCN2CC3CCC2[C@@H](Cc2ccc(F)cc2)C3)c1` (stereo partly specified), half-maximal inhibition in assay [2] (IC50) was put at 169 nM.

In the case of `CC(=O)c1cccc(NC(=O)NCCCN2CCC(Cc3ccc(F)cc3)CC2)c1`, the Ki in assay [3] came to 193 nM.

`Cn1nnnc1-c1cc(NC(=O)NCCCN2CCC[C@@H](Cc3ccc(F)cc3)C2)cc(-c2nnnn2C)c1`: it took 0.7 nM to reach half-maximal inhibition in assay [2] (IC50). In addition, the EC50 turned out to be 0.76 nM in assay [4] and 0.4 nM in assay [5].

Compound `N#Cc1cccc(NC(=O)NCCCN2CCCC(Cc3ccccc3F)C2)c1` (stereo unspecified) registered an IC50 in assay [2] of 38 nM. This compound registered a Ki in assay [3] of 2240 nM.

For the compound `Cn1nnnc1-c1cccc(NC(=O)NCCCN2CCC[C@@H](Cc3ccc(F)cc3)C2)c1`, in assay [2], the IC50 amounted to 0.6 nM. The figures for the EC50 in assay [4] and in assay [5] were 1.3 nM and 3.2 nM, respectively.

In assay [2], `CC(=O)c1cccc(NC(=O)NCCCN2[C@@H]3CC[C@H]2C[C@@H](Cc2ccc(F)cc2)C3)c1` (stereo in doubt; 22) showed an IC50 of 47 nM. In other words, the double-digit nanomolar range.

Take `CC(=O)c1cccc(NC(=O)NCCCN2C[C@H]3Cc4ccc(F)cc4C[C@H]3C2)c1`: the IC50 in assay [2] was determined as 56 nM.

On to `CNC(=O)c1cc(NC(=O)NCCCN2CCC[C@@H](Cc3ccc(F)cc3)C2)cc(-c2nnnn2C)c1`, for which, in assay [2], it took 0.7 nM to reach half-maximal inhibition (IC50). For the same compound, the EC50 in assay [4] was 0.6 nM; in assay [5] it was less than 1 nM.

In assay [2], `Cn1nnnc1-c1cc(NC(=O)NCCCN2CCC[C@@H](Cc3ccc(F)cc3)C2)cc(-c2ccccc2)c1` yielded an IC50 of 2.4 nM.

As to `N#Cc1cccc(NC(=O)NCCCN2CCC(Cc3ccccc3)CC2)c1`, the inhibition constant Ki in assay [3] came to 770 nM. This lies in the sub-micromolar range.

For `Cn1nnnc1-c1cc(CO)cc(NC(=O)NCCCN2CCC[C@@H](Cc3ccc(F)cc3)C2)c1`, the IC50 in assay [2] was 0.9 nM.

Compound `CC(C)n1nnnc1-c1cccc(NC(=O)NCCCN2CCC[C@@H](Cc3ccc(F)cc3)C2)c1` displayed an IC50 in assay [2] of 3.1 nM. This IC50 is about 3.4-fold higher than that of the compound before.

In the case of `COc1cccc(NC(=O)NCCCN2CCC(Cc3ccccc3)CC2)c1`, in assay [3], the Ki was 613 nM.

In the case of `CC(=O)c1cc(NC(=O)NCCCN2CCC[C@@H](Cc3ccc(F)cc3)C2)cc(-c2nnnn2C)c1`, the IC50 in assay [2] is 2.6 nM.

In assay [2], `N#Cc1cccc(NC(=O)NCCCN2CCCC(Cc3ccccc3)C2)c1` (stereo unspecified) returned a 50% inhibitory concentration (IC50) of 41 nM. In addition, the affinity in assay [3] corresponds to a Ki of 2940 nM.

On to `CC(=O)c1cccc(NC(=O)NCCCN2[C@@H]3CC[C@H]2C[C@@H](Cc2ccc(F)cc2)C3)c1` (stereo in doubt; 21), for which half-maximal inhibition in assay [2] (IC50) was put at 7.4 nM. This lies in the single-digit nanomolar range.

Take `N#Cc1cccc(NC(=O)NCCCN2CCCC(CCc3ccccc3)C2)c1` (stereo unspecified): the inhibition in assay [1] came to 66%.

Compound `CC(=O)c1cc(NC(=O)NCCCN2CCC[C@@H](Cc3ccc(F)cc3)C2)cc(C(C)=O)c1` showed an IC50 in assay [2] of 1.2 nM. Further, a half-maximal effect in assay [5] (EC50) was put at 3 nM.

On to `Cn1nnnc1-c1cc(Br)cc(NC(=O)NCCCN2CCC[C@@H](Cc3ccc(F)cc3)C2)c1`, for which the IC50 in assay [2] stood at 3.1 nM. Moreover, the EC50 in assay [4] was 3.4 nM; in assay [5] it was less than 1 nM.

`COc1cccc(NC(=O)NCCCN2CCCC(CCc3ccccc3)C2)c1` (stereo unspecified): the IC50 in assay [6] worked out at 787 nM. In assay [1], this compound gave an inhibition of 84%.

In assay [2], `O=C(NCCCN1CCC[C@@H](Cc2ccc(F)cc2)C1)Nc1cccc(-n2ccnc2)c1` came in with a concentration for half-maximal inhibition (IC50) of 7.1 nM.

On to `N#Cc1cccc(NC(=O)NCCCN2CCCC(Cc3cccc(F)c3)C2)c1` (stereo unspecified), for which the IC50 in assay [2] came out at 243 nM.

For the compound `N#Cc1cccc(NC(=O)NCCCN2CCOC(Cc3ccccc3)C2)c1` (stereo unspecified), in assay [1], the inhibition turned out to be 36%.

`N#Cc1cccc(NC(=O)NCCCN2CCCC(Cc3ccc(C(F)(F)F)cc3)C2)c1` (stereo unspecified): the inhibition in assay [1] was found to be 11%.

Take `CC(=O)c1cccc(NC(=O)NCCCN2CCC[C@H](Cc3ccc(F)cc3)C2)c1`: in assay [2], half-maximal inhibition (IC50) required 39 nM.

Turning to `CC(=O)c1cccc(NC(=O)NCCCN2C[C@@H]3C[C@@H](c4ccc(F)cc4)[C@@H]3C2)c1`, the inhibition in assay [1] was 68%.

In turn, `N#Cc1cccc(NC(=O)NCCCN2CCC(Cc3ccc(F)cc3)CC2)c1` returned a Ki in assay [3] of 167 nM. This lies in the sub-micromolar range.

With `N#Cc1cccc(NC(=O)NCCCN2CCCC(Cc3ccc(F)cc3F)C2)c1` (stereo unspecified), it took 19 nM to reach half-maximal inhibition in assay [2] (IC50). This compound also came in with a Ki in assay [3] of 2350 nM.

Compound `CC(=O)c1cccc(NC(=O)NCCCN2CC3(Cc4ccc(F)cc4)CCC2CC3)c1` showed an IC50 in assay [2] of 39 nM.

Consider `COc1cccc(NC(=O)NCCCN2CCCC(Cc3ccccc3)C2)c1` (stereo unspecified), for which the midpoint of inhibition in assay [2], the IC50, lay at 55 nM. For the same compound, the Ki in assay [3] amounted to 913 nM.

In the case of `N#Cc1cccc(NC(=O)NCCCN2CCCC(Cc3ccc(F)cc3)C2)c1` (stereo unspecified), the half-inhibitory concentration (IC50) in assay [2] is 29 nM. This compound also yielded a Ki in assay [3] of 2310 nM.

Regarding `Cc1cc(NC(=O)NCCCN2CCC[C@@H](Cc3ccc(F)cc3)C2)cc(-c2nnnn2C)c1`, in assay [2], the midpoint of inhibition, the IC50, lay at 1.5 nM. For the same compound, the concentration giving a half-maximal response (EC50) in assay [4] stood at 0.9 nM; in assay [5], 1 nM.

For `CCn1nnnc1-c1cccc(NC(=O)NCCCN2CCC[C@@H](Cc3ccc(F)cc3)C2)c1`, the IC50 in assay [2] was 1.2 nM.

In turn, `COc1cccc(NC(=O)NCCCN2CCC(Cc3ccc(F)cc3)CC2)c1` displayed an inhibition constant Ki in assay [3] of 224 nM.

In assay [2], `CC(=O)c1cccc(NC(=O)NCCCN2C[C@@H]3Cc4ccc(F)cc4C[C@H]3C2)c1` returned an IC50 of 49 nM.

In the case of `O=C(NCCCN1CCC[C@@H](Cc2ccc(F)cc2)C1)Nc1cccc(-c2nnco2)c1`, the IC50 in assay [2] turned out to be 3.6 nM. Further, in assay [4], the EC50 is 45 nM.

For the compound `O=C(NCCCN1CCC[C@@H](Cc2ccc(F)cc2)C1)Nc1cccc(-c2cnco2)c1`, the IC50 in assay [2] was 7.9 nM.

A word on the inhibition: it is the relative decrease from the control value, in per cent. Read a high inhibition as a response far below the control. The IC50 is the concentration that inhibits the measured activity by half. Read a high IC50 as weaker potency in that assay. For orientation: Ki means a measure of affinity in units of concentration, obtained from inhibition or displacement. The low end stands for higher affinity, the high end for lower affinity. By EC50 is commonly meant the midpoint of the concentration-response curve.
